Measurements from ChEMBL document CHEMBL1641579, “Synthesis and biological evaluation of 7-substituted-1-(3-bromophenylamino)isoquinoline-4-carbonitriles as inhibitors of myosin light chain kinase and epidermal growth factor receptor” (Bioorg Med Chem, 2011).

Legend:
[1] = target: Dual specificity mitogen-activated protein kinase kinase 1 (Homo sapiens) (UniProt Q02750); test: Inhibition of MKK1 assessed as residual activity at 10 uM
Method in brief: (§1)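 Kinase panel screen run as a radioactive activity assay at single compound concentration. Score reported as percent activity remaining relative to DMSO controls (100%).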

[2] = target: Misshapen-like kinase 1 (Homo sapiens) (UniProt Q8N4C8); test: Inhibition of MINK1 assessed as residual activity at 10 uM; method in brief: as §1
Chain of Misshapen-like kinase 1 (Homo sapiens) (Q8N4C8 whole entry, looked up): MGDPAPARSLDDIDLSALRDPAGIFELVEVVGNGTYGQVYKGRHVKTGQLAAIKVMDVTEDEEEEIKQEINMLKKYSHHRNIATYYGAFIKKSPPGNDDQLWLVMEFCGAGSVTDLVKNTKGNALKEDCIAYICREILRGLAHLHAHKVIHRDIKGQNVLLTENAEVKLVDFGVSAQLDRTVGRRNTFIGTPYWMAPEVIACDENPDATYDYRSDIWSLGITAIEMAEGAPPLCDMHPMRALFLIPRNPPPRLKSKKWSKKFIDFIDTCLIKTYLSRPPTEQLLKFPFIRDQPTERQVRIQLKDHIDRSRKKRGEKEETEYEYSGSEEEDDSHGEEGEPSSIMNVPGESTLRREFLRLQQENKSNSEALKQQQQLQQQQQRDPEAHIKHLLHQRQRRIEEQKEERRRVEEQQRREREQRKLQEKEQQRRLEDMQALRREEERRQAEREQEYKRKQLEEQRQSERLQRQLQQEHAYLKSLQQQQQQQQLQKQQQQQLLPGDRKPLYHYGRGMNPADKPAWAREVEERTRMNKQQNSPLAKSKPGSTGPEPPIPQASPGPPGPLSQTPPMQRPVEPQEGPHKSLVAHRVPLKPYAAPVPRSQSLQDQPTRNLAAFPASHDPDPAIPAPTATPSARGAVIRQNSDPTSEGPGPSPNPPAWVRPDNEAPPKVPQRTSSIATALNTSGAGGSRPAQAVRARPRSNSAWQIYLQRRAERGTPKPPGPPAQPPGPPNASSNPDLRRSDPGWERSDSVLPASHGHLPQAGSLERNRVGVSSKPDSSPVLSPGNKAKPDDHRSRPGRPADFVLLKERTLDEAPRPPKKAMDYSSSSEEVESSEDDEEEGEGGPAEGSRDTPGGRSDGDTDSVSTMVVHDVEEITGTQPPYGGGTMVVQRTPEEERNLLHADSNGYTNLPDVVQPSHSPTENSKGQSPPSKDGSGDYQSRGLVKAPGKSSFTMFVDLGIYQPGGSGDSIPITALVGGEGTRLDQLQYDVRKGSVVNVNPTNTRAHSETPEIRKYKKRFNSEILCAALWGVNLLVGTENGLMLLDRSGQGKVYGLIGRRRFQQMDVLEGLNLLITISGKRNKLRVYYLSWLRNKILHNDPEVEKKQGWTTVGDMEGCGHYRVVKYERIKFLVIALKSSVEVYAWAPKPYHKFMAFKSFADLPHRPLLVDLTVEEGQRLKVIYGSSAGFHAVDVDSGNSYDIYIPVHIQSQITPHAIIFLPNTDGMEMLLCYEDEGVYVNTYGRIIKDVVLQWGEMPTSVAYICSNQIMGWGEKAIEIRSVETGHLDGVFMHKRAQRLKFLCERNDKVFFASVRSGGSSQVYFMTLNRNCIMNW

[3] = target: T1, Mitogen-activated protein kinase 15 (Homo sapiens) (UniProt Q8TD08); test: Inhibition of ERK8 assessed as residual activity at 10 uM; method in brief: as §1
T1 sequence (whole entry): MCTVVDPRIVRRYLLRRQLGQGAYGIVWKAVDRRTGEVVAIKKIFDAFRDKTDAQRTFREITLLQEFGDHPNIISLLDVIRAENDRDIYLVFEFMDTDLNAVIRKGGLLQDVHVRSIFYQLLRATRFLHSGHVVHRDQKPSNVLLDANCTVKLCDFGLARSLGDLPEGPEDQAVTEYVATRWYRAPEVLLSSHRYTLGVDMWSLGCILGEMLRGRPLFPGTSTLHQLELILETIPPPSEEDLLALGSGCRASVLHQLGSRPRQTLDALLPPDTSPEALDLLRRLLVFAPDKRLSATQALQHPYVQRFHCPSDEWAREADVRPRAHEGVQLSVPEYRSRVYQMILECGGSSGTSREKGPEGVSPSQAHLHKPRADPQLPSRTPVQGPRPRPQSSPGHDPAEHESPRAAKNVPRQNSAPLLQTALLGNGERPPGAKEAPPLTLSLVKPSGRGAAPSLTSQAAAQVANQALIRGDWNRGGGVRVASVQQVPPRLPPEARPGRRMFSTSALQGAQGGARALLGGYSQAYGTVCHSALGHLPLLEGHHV

[4] = target: Serine/threonine-protein kinase Chk2 (Homo sapiens) (UniProt O96017); test: Inhibition of CHK2 assessed as residual activity at 10 uM; method in brief: as §1
Chain of Serine/threonine-protein kinase Chk2 (Homo sapiens) (O96017 whole entry): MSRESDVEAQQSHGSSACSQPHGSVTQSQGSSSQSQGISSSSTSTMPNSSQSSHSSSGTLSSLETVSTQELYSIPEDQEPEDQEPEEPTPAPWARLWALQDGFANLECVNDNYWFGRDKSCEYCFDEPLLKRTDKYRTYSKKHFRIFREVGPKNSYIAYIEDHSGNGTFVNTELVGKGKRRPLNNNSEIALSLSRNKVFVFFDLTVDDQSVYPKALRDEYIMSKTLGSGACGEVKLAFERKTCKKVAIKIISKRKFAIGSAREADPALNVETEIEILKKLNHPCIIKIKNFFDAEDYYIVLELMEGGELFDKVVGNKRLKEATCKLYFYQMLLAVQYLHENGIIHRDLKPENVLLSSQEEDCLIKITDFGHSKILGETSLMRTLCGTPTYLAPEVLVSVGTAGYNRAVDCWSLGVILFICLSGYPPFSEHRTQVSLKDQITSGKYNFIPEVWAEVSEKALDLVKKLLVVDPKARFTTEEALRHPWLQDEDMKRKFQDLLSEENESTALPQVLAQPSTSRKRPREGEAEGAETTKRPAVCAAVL

[5] = target: Tyrosine-protein kinase SYK (Homo sapiens) (UniProt P43405); test: Inhibition of SYK assessed as residual activity at 10 uM
Method in brief: (§2)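 Panel screen by radioactive kinase assay at a single inhibitor concentration. Score is the percent activity remaining relative to DMSO controls (100%).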

[6] = target: T2, Ephrin type-B receptor 3 (Homo sapiens) (UniProt P54753); test: Inhibition of EPHB3 assessed as residual activity at 10 uM; method in brief: as §1
T2 sequence (whole entry): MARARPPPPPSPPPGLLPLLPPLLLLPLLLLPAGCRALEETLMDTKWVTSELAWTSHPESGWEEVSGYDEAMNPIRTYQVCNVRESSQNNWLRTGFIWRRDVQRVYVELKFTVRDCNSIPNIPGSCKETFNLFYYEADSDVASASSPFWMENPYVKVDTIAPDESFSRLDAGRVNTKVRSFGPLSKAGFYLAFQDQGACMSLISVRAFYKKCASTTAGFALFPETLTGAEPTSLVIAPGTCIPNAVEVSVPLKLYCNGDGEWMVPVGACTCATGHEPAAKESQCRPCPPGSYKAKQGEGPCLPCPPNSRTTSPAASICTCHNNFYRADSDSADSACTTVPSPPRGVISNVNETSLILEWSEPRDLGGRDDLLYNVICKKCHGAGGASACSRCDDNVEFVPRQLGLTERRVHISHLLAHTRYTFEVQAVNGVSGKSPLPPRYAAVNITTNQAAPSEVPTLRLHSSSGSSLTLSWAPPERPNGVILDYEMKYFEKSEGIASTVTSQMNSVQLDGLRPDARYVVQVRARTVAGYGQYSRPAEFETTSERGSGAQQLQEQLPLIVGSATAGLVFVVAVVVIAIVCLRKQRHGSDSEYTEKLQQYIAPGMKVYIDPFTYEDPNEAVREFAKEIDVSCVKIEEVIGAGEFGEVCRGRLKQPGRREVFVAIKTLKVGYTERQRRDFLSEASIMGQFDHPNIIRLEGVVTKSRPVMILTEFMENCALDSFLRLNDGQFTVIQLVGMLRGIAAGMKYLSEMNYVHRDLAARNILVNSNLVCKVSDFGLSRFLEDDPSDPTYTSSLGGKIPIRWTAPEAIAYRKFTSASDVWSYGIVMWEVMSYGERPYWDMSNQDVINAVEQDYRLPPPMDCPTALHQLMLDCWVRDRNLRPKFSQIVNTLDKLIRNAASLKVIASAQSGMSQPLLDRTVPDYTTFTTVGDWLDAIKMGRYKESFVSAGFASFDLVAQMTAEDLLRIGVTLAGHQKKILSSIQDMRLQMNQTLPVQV

[7] = target: Casein kinase I isoform alpha (Homo sapiens) (UniProt P48729); test: Inhibition of CK1 assessed as residual activity at 10 uM; method in brief: as §1
Chain of Casein kinase I isoform alpha (Homo sapiens) (P48729 2-337 limits assumed): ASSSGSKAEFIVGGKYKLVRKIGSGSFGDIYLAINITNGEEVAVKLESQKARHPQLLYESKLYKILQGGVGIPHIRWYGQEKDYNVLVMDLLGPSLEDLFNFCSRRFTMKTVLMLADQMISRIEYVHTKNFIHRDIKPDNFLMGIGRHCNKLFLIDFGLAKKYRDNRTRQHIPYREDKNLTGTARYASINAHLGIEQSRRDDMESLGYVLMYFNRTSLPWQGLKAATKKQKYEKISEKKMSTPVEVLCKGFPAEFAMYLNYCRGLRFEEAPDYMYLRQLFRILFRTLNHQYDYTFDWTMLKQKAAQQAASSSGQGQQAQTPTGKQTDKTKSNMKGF

[8] = target: Ribosomal protein S6 kinase alpha-5 (Homo sapiens) (UniProt O75582); test: Inhibition of MSK1 assessed as residual activity at 10 uM; method in brief: as §2
Chain of Ribosomal protein S6 kinase alpha-5 (Homo sapiens) (O75582 whole entry, looked up): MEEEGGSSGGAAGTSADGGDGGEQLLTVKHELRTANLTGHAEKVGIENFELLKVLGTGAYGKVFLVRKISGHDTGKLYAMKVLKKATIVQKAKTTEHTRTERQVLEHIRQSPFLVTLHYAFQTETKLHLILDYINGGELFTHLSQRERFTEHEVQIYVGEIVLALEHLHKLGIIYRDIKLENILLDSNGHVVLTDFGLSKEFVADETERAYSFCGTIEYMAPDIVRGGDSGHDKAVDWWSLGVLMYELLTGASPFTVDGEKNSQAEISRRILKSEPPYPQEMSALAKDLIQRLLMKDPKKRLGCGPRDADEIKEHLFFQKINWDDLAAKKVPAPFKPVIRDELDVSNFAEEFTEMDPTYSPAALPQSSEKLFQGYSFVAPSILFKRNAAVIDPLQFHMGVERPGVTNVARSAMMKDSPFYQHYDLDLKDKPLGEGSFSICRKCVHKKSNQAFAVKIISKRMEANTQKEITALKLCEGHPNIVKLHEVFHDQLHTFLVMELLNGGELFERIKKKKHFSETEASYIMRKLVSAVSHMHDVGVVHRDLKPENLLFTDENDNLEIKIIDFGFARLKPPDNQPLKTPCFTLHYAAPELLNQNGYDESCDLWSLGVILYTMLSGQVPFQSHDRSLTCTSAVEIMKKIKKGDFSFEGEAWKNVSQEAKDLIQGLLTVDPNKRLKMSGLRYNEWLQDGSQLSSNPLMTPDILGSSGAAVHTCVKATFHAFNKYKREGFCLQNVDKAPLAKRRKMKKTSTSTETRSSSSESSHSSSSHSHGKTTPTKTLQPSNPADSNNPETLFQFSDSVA

[9] = target: T3, Serine/threonine-protein kinase 3 (Homo sapiens) (UniProt Q13188); test: Inhibition of MST2 assessed as residual activity at 10 uM; method in brief: as §2
T3 sequence (whole entry): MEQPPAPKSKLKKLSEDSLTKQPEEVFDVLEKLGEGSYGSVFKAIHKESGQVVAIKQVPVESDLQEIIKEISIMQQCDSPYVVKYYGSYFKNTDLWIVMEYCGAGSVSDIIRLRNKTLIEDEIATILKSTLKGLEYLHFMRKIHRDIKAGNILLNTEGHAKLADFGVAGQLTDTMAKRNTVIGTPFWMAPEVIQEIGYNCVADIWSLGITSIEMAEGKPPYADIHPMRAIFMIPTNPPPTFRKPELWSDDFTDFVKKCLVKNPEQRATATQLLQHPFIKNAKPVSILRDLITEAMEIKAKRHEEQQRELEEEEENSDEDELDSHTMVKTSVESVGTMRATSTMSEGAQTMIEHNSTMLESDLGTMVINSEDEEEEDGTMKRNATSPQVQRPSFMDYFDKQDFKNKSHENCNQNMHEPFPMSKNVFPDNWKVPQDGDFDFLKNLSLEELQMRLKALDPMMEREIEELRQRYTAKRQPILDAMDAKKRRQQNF

[10] = target: T4, Mitogen-activated protein kinase 13 (Homo sapiens) (UniProt O15264); test: Inhibition of P38delta assessed as residual activity at 10 uM; method in brief: as §2
T4 sequence (whole entry): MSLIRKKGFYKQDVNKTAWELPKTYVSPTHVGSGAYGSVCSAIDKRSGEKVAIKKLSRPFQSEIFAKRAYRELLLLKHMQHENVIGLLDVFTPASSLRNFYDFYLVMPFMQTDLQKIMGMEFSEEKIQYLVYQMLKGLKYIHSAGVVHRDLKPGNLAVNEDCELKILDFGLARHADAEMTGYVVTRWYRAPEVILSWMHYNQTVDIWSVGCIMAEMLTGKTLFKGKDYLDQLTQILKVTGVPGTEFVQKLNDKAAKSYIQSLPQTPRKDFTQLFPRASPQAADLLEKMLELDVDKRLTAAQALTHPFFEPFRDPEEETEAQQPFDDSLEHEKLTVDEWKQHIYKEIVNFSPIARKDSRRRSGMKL

[11] = target: Serine/threonine-protein kinase PAK 6 (Homo sapiens) (UniProt Q9NQU5); test: Inhibition of PAK6 assessed as residual activity at 10 uM; method in brief: as §2
Chain of Serine/threonine-protein kinase PAK 6 (Homo sapiens) (Q9NQU5 whole entry, looked up): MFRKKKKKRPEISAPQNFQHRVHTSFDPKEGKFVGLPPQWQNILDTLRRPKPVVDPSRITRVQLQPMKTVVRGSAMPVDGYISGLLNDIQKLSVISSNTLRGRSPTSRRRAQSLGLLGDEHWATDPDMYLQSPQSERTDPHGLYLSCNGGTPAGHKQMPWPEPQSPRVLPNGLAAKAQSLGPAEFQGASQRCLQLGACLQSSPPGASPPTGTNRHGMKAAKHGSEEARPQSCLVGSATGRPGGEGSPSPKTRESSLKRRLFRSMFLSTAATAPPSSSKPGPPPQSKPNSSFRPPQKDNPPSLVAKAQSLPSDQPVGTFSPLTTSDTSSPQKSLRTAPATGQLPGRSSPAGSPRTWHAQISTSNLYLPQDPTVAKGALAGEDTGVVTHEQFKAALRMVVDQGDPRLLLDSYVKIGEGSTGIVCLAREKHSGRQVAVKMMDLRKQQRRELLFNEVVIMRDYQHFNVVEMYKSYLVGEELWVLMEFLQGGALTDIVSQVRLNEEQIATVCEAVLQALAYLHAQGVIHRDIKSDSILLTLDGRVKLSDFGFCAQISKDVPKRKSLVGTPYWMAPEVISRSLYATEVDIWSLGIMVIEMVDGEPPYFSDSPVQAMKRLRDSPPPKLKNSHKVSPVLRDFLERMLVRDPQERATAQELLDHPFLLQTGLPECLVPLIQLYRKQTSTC

Chain of Dual specificity mitogen-activated protein kinase kinase 1 (Homo sapiens) (Q02750 whole entry): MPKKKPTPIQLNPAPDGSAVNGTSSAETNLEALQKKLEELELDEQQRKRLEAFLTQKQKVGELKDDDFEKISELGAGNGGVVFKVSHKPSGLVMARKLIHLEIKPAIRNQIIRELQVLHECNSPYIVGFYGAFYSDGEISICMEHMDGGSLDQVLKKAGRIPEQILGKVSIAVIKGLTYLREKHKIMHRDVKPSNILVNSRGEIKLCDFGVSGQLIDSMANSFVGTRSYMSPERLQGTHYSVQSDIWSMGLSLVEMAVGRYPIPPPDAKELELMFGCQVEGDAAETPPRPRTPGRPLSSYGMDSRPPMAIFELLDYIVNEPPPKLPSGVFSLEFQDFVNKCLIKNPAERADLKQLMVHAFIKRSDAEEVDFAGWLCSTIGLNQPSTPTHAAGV

Row | Activity [1] [%] | Activity [2] [%] | Activity [4] [%] | Activity [5] [%] | Activity [6] [%] | Activity [7] [%] | Activity [8] [%] | Activity [9] [%] | Activity [10] [%] | Activity [11] [%] | SMILES | Activity [3] [%]
1 | 79 | 54 | 53 | 77 | 90 | 100 | 81 | 86 | 77 | 87 | CN1CCN(CCC(=O)Nc2ccc3c(C#N)cnc(Nc4cccc(Br)c4)c3c2)CC1 | 72
2 | 47 | 58 | 51 | 61 | 95 | 88 | 95 | 82 | 86 | 100 | CN(C)C/C=C/C(=O)Nc1ccc2c(C#N)cnc(Nc3cccc(Br)c3)c2c1 | 78
3 | 100 | 59 | 56 | 64 | 100 | 100 | 86 | 99 | 94 | 100 | CN(C)CCCC(=O)Nc1ccc2c(C#N)cnc(Nc3cccc(Br)c3)c2c1 | 75
